Experiment [1] has as its target T1, Dual specificity mitogen-activated protein kinase kinase 4 (Homo sapiens) (UniProt P45985).
T1 sequence (whole entry): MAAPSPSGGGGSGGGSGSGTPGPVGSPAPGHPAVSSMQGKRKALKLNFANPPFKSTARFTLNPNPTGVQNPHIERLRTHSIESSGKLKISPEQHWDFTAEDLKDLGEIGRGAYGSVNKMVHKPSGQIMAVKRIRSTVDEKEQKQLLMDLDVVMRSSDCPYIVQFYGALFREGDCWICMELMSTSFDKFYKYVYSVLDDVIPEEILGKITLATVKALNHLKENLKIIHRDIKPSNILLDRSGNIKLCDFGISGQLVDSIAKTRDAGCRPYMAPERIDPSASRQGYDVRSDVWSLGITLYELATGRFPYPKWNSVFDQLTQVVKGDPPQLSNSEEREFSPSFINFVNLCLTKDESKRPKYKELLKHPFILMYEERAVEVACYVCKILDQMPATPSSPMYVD
Kind of experiment: Inhibition of human MEK4 (84 to 399 residues) expressed in mammalian expression system assessed as enzyme activity at 1 uM by KINOMEScan assay relative to control. The arrangement: scale not given: the % may be the effect or the level left. The procedure, abridged:
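In vitro ATP-site competition binding assay across a panel of 456 kinases, with compound tested at 1 and 10 μM.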

Experiment [2] concerns the target Acidic leucine-rich nuclear phosphoprotein 32 family member B (Homo sapiens) (UniProt Q92688). Kind of experiment: Binding affinity to ANP32B in human NCI-H358 cells at 1 uM by mass spectrometry based pull down assay. The format is cell-based.
Experiment [3] has as its target Serine/threonine-protein kinase Chk2 (Homo sapiens) (UniProt O96017). Kind of experiment: Binding affinity to CHEK2 in human NCI-H23 cells at 1 uM by mass spectrometry based pull down assay. The format is cell-based.
Experiment [4] addresses TGF-beta-activated kinase 1 and MAP3K7-binding protein 1 (Homo sapiens) (UniProt Q15750). Kind of experiment: Binding affinity to TAB1 in human NCI-H23 cells at 1 uM by mass spectrometry based pull down assay. The format is cell-based.
Experiment [5] addresses TGF-beta-activated kinase 1 and MAP3K7-binding protein 2 (Homo sapiens) (UniProt Q9NYJ8). As to the kind of experiment: Binding affinity to TAB2 in human NCI-H23 cells at 1 uM by mass spectrometry based pull down assay. The format is cell-based.
Experiment [6] addresses Y-box-binding protein 1 (Homo sapiens) (UniProt P67809). As to the kind of experiment: Binding affinity to YBX1 in human NCI-H23 cells at 1 uM by mass spectrometry based pull down assay. The format is cell-based.
The target in experiment [7] is ADP/ATP translocase 2 (Homo sapiens) (UniProt P05141). As to the kind of experiment: Binding affinity to SLC25A5 in human NCI-H23 cells at 1 uM by mass spectrometry based pull down assay. Type of experiment: cell-based.
Experiment [8] has as its target Nucleoside diphosphate kinase A/B (Homo sapiens) (UniProt P15531+P22392). Kind of experiment: Binding affinity to NME1-NME2 in human NCI-H23 cells at 1 uM by mass spectrometry based pull down assay. Type of experiment: cell-based.
Experiment [9] has as its target Opioid growth factor receptor (Homo sapiens) (UniProt Q9NZT2). Kind of experiment: Binding affinity to OGFR in human NCI-H23 cells at 1 uM by mass spectrometry based pull down assay. The format is cell-based.
The target of experiment [10] is Cytosolic iron-sulfur assembly component 2B (Homo sapiens) (UniProt Q9Y3D0). As to the kind of experiment: Binding affinity to FAM96B in human NCI-H23 cells at 1 uM by mass spectrometry based pull down assay. Type of experiment: cell-based.
The target in experiment [11] is Deoxyuridine 5'-triphosphate nucleotidohydrolase, mitochondrial (Homo sapiens) (UniProt P33316). Kind of experiment: Binding affinity to DUT in human NCI-H358 cells at 1 uM by mass spectrometry based pull down assay. Type of experiment: cell-based.
For experiment [12], the target named is Isocitrate dehydrogenase [NAD] subunit alpha, mitochondrial (Homo sapiens) (UniProt P50213). As to the kind of experiment: Binding affinity to IDH3A in human NCI-H358 cells at 1 uM by mass spectrometry based pull down assay. The format is cell-based.
Experiment [13] has as its target Glycogen synthase kinase-3 beta (Homo sapiens) (UniProt P49841). As to the kind of experiment: Binding affinity to GSK3B in human NCI-H23 cells at 1 uM by mass spectrometry based pull down assay. The format is cell-based.
In experiment [14] the target is AP2-associated protein kinase 1 (Homo sapiens) (UniProt Q2M2I8). As to the kind of experiment: Binding affinity to AAK1 in human NCI-H23 cells at 1 uM by mass spectrometry based pull down assay. The format is cell-based. The procedure, abridged: (§1)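 NCI-H23 or NCI-H358 cells were grown and lysed. Lysates were incubated overnight at 4 °C with 1 μM biotinylated covalent probe or DMSO, then pulled down on streptavidin beads. Proteins were run on polyacrylamide gels and stained with Coomassie. Bands were excised, digested and identified by mass spectrometry.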

Experiment [15] concerns the target Transmembrane emp24 domain-containing protein 10 (Homo sapiens) (UniProt P49755). As to the kind of experiment: Binding affinity to TMED10 in human NCI-H358 cells at 1 uM by mass spectrometry based pull down assay. The format is cell-based.
For experiment [16], the target named is Ketosamine-3-kinase (Homo sapiens) (UniProt Q9HA64). As to the kind of experiment: Binding affinity to FN3KRP in human NCI-H358 cells at 1 uM by mass spectrometry based pull down assay. The format is cell-based.
The target in experiment [17] is Alkyldihydroxyacetonephosphate synthase, peroxisomal (Homo sapiens) (UniProt O00116). Kind of experiment: Binding affinity to AGPS in human NCI-H23 cells at 1 uM by mass spectrometry based pull down assay. Type of experiment: cell-based. The procedure, abridged: as §1
Experiment [18] concerns the target Thioredoxin (Homo sapiens) (UniProt P10599). Kind of experiment: Binding affinity to TXN in human NCI-H358 cells at 1 uM by mass spectrometry based pull down assay. The format is cell-based.
Experiment [19] concerns the target Ribonucleoside-diphosphate reductase large subunit (Homo sapiens) (UniProt P23921). Kind of experiment: Binding affinity to RRM1 in human NCI-H23 cells at 1 uM by mass spectrometry based pull down assay. The format is cell-based.
The target of experiment [20] is Sequestosome-1 (Homo sapiens) (UniProt Q13501). Kind of experiment: Binding affinity to SQSTM1 in human NCI-H358 cells at 1 uM by mass spectrometry based pull down assay. Type of experiment: cell-based.
For experiment [21], the target named is Glucose-6-phosphate isomerase (Homo sapiens) (UniProt P06744). As to the kind of experiment: Binding affinity to GPI in human NCI-H358 cells at 1 uM by mass spectrometry based pull down assay. The format is cell-based.
Experiment [22] addresses Signal recognition particle receptor subunit beta (Homo sapiens) (UniProt Q9Y5M8). Kind of experiment: Binding affinity to SRPRB in human NCI-H358 cells at 1 uM by mass spectrometry based pull down assay. Type of experiment: cell-based.
In a further experiment the test system is NCI-H23. Kind of experiment: Binding affinity to PSMA1 in human NCI-H23 cells at 1 uM by mass spectrometry based pull down assay. The format is cell-based.
Experiment [23] addresses DNA replication licensing factor MCM4 (Homo sapiens) (UniProt P33991). As to the kind of experiment: Binding affinity to MCM4 in human NCI-H358 cells at 1 uM by mass spectrometry based pull down assay. The format is cell-based.
In experiment [24] the target is Low molecular weight phosphotyrosine protein phosphatase (Homo sapiens) (UniProt P24666). As to the kind of experiment: Binding affinity to ACP1 in human NCI-H358 cells at 1 uM by mass spectrometry based pull down assay. Type of experiment: cell-based. Put shortly: as §1
The target of experiment [25] is 14-3-3 protein gamma (Homo sapiens) (UniProt P61981). As to the kind of experiment: Binding affinity to YWHAG in human NCI-H23 cells at 1 uM by mass spectrometry based pull down assay. The format is cell-based.
In experiment [26] the target is DnaJ homolog subfamily B member 6 (Homo sapiens) (UniProt O75190). As to the kind of experiment: Binding affinity to DNAJB6 in human NCI-H23 cells at 1 uM by mass spectrometry based pull down assay. The format is cell-based.
Experiment [27] has as its target Hippocalcin-like protein 1 (Homo sapiens) (UniProt P37235). As to the kind of experiment: Binding affinity to HPCAL1 in human NCI-H358 cells at 1 uM by mass spectrometry based pull down assay. Type of experiment: cell-based.

Activity calls are given as the source filed them. No cut-off for these calls is given here.

Chain of Signal recognition particle receptor subunit beta (Homo sapiens) (Q9Y5M8 whole entry): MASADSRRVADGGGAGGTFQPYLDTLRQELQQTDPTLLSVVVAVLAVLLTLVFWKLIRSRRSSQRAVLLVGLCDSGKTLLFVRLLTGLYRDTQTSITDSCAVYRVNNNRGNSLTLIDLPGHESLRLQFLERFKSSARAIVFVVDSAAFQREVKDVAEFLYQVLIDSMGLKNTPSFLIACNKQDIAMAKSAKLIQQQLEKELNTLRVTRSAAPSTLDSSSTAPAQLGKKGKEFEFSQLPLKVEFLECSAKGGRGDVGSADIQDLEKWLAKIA
Chain of Sequestosome-1 (Homo sapiens) (Q13501 whole entry): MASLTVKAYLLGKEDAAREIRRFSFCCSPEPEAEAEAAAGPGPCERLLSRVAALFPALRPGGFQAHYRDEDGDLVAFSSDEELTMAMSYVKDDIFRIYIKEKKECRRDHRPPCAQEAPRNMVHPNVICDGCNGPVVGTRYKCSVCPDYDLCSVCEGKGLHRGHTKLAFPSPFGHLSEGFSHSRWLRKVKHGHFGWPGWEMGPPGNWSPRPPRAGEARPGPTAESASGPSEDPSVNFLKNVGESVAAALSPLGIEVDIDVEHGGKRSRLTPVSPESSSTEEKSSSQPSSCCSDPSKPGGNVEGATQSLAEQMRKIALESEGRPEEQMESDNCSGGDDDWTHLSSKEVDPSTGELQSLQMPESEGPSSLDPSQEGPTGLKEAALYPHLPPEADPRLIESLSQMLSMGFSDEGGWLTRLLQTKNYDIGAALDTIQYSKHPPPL
Chain of 14-3-3 protein gamma (Homo sapiens) (P61981 whole entry): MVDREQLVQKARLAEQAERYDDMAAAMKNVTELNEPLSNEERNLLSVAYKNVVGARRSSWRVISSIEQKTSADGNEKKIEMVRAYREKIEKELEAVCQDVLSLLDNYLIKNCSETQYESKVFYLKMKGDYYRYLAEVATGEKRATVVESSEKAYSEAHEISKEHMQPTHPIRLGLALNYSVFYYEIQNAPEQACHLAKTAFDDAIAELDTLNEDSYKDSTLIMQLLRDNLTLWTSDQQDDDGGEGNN
Chain of Ribonucleoside-diphosphate reductase large subunit (Homo sapiens) (P23921 whole entry): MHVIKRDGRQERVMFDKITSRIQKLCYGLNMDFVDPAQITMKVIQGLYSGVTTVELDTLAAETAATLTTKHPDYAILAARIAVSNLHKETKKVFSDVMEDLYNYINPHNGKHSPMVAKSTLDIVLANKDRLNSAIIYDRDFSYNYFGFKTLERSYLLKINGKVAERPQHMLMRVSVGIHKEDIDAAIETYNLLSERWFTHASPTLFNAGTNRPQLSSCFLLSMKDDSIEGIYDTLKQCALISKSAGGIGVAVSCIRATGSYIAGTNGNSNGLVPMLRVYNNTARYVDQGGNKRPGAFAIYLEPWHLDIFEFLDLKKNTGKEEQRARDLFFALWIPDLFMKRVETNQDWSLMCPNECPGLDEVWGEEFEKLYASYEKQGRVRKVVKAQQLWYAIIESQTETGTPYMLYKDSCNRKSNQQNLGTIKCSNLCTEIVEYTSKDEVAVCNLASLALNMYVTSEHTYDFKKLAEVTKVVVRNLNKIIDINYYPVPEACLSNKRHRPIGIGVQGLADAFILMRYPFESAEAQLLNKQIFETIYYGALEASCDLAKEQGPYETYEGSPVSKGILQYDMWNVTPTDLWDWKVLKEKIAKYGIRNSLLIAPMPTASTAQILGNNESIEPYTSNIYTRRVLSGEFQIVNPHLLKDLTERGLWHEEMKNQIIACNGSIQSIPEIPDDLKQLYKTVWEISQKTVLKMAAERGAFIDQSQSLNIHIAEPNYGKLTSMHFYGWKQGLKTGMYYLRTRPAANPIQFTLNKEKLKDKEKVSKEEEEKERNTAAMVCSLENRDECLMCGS
Chain of Glycogen synthase kinase-3 beta (Homo sapiens) (P49841 whole entry, looked up): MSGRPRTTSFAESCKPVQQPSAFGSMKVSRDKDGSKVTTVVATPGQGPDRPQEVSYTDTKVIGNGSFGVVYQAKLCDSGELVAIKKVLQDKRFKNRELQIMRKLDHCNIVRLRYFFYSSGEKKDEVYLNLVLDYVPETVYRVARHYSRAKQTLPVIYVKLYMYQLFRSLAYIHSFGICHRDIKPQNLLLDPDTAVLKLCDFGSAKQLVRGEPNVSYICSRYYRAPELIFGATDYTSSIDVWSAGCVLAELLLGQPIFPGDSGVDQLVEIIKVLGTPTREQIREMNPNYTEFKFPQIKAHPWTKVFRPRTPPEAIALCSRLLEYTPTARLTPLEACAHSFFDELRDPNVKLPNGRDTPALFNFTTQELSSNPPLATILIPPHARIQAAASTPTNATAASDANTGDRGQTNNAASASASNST
Chain of DnaJ homolog subfamily B member 6 (Homo sapiens) (O75190 whole entry): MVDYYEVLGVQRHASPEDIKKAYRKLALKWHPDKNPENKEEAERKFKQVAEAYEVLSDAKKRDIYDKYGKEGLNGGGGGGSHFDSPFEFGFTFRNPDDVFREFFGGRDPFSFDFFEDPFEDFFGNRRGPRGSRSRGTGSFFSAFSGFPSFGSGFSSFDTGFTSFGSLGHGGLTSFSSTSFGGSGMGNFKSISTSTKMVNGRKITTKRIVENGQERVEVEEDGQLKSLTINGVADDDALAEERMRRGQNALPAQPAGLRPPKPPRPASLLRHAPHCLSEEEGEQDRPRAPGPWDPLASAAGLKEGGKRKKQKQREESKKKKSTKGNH
Chain of Nucleoside diphosphate kinase A/B (Homo sapiens) (P15531 whole entry, looked up): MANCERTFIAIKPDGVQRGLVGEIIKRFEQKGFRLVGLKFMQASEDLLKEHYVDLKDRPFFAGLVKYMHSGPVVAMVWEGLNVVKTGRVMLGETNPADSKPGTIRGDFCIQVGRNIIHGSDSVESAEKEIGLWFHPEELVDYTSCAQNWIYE
Chain of Nucleoside diphosphate kinase A/B (Homo sapiens) (P22392 whole entry, looked up): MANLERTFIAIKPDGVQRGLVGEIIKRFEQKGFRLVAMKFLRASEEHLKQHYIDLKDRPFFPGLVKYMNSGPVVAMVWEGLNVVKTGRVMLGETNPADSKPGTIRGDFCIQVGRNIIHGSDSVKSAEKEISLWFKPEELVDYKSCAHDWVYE
Chain of Alkyldihydroxyacetonephosphate synthase, peroxisomal (Homo sapiens) (O00116 whole entry): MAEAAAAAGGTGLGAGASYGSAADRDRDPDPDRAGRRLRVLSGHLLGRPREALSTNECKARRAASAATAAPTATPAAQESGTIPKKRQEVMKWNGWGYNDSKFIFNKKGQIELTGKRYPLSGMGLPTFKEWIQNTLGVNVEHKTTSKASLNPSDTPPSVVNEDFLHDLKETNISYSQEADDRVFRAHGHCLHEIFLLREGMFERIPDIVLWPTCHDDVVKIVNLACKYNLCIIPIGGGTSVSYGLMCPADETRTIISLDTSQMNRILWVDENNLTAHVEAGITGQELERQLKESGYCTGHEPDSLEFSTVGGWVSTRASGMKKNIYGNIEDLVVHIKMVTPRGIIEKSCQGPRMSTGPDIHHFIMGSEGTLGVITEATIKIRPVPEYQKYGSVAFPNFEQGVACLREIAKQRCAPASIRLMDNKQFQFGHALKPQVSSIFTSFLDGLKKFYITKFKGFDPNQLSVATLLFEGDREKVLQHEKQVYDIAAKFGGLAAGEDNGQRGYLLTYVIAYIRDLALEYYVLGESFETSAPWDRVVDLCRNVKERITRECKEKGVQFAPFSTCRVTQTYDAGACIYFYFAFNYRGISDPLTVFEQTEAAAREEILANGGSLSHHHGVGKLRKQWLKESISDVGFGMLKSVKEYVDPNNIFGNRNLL
Chain of ADP/ATP translocase 2 (Homo sapiens) (P05141 whole entry): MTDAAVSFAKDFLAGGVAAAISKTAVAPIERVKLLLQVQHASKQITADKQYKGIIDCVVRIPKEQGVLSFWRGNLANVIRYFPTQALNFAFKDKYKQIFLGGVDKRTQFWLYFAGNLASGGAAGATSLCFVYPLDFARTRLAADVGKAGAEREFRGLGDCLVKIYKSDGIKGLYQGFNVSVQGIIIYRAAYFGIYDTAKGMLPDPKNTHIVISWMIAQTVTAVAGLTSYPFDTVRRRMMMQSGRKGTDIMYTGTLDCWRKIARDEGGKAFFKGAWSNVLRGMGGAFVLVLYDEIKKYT
Chain of Isocitrate dehydrogenase [NAD] subunit alpha, mitochondrial (Homo sapiens) (P50213 whole entry): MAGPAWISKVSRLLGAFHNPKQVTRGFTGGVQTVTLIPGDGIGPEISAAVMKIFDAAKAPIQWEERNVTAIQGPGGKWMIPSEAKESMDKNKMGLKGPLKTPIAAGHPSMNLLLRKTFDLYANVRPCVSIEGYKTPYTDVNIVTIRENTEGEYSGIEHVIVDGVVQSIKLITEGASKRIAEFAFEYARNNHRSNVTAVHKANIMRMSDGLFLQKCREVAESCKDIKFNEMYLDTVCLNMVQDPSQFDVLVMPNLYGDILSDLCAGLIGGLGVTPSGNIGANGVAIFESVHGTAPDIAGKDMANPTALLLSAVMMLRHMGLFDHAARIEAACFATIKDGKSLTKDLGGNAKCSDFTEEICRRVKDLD
Chain of Transmembrane emp24 domain-containing protein 10 (Homo sapiens) (P49755 whole entry, the tested form may be a part): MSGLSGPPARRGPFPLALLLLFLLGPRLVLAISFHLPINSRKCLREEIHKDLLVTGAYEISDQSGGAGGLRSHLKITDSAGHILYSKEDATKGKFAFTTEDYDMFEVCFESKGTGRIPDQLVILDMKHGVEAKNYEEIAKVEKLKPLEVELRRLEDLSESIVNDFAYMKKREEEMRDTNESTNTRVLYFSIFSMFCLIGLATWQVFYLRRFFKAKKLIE
Chain of Thioredoxin (Homo sapiens) (P10599 whole entry): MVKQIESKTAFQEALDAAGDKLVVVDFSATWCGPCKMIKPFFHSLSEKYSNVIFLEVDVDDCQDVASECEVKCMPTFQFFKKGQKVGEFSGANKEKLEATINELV
Chain of Y-box-binding protein 1 (Homo sapiens) (P67809 whole entry): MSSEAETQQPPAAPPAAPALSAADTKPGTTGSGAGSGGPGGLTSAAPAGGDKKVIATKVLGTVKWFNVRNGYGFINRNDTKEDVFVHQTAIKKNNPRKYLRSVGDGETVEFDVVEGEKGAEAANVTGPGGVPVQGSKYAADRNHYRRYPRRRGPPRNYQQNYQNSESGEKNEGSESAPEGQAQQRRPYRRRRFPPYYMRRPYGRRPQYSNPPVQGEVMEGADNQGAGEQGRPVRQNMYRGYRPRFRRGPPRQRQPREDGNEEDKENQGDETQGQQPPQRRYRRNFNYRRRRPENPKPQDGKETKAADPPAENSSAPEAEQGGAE

For the compound `COc1cc(O)c2c(c1)/C=C/C[C@H](O)[C@H](O)C(=O)/C=C\C[C@H](C)OC2=O`, in experiment [1], the Activity worked out at 19%.
For the compound `C=CC(=O)Nc1ccccc1Nc1nc(Nc2ccc(N3CCN(CCOCCOCCOCCNC(=O)CCCC[C@@H]4SC[C@@H]5NC(=O)N[C@@H]54)CC3)cc2)ncc1Cl`, the outcome in experiment [2], in [3], in experiment [4], in experiment [5], in experiment [6] and in experiment [7] was Active. The result in [8], in experiment [9], in [10], in [11], in experiment [12] and in experiment [13] was Active. Moreover, the result in experiment [14], in experiment [15], in [16], in [17], in [18] and in experiment [19] was Active. In addition, the outcome (in experiment [20]; in experiment [21]; in experiment [22]; in the experiment with NCI-H23; in experiment [23]; in experiment [24]) was Active. For the same compound, the outcome in experiment [25], in experiment [26] and in experiment [27] was Active.

(Values after ChEMBL document CHEMBL4118021, “Studies of TAK1-centered polypharmacology with novel covalent TAK1 inhibitors” (Bioorg Med Chem, 2017).)
